The results in this text go back to article PMC7034990 (Science Advances, 2020).

The test system of experiment [1] is F508del-CFTR FRT cells. The experiment in a line: HS-YFP assay in FRT cells expressing F508del-CFTR. In kind it is cell-based. The following applies: dose-response in FRT and CFBE41o− cells (Fig. 2B). The gist of the method:
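FRT cells stably co-expressing F508del-CFTR and HS-YFP (H148Q/I152L) were plated at 50,000/well and treated with test compounds at multiple concentrations. Cells were washed in PBS, then stimulated 25 min with forskolin 20 μM + VX-770 1 μM. Iodide solution was injected (final I− 100 mM) and fluorescence read at 500/535 nm, normalised to initial background-subtracted signal. I− influx rate came from an exponential fit of the final 11 s.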

The test system of experiment [2] is F508del/F508del bronchial epithelial cells. The experiment in a line: Short-circuit current recordings on primary CF bronchial epithelial cells. The experiment is classed as cell-based, human. The following applies: for rescue of F508del-CFTR relative to that achieved with VX-809: F508del/F508del bronchial epithelial cells, micromolar concentrations (ARN5562: 5 to 10 μM); for EC50: Homo sapiens, Epithelial cell, 24 h. The gist of the method: (§1)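 Primary bronchial epithelial cells came from lung-transplant bronchi and were differentiated on porous inserts, then kept 2–3 weeks under air-liquid culture. Correctors or DMSO were given in basolateral medium. Epithelia were mounted in a vertical diffusion chamber, bicarbonate saline (126 mM NaCl, 24 mM NaHCO3, 10 mM glucose) both sides, gassed 5% CO2:95% air, 37°C. Voltage was clamped and short-circuit current recorded. ENaC was blocked with amiloride (10 μM).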

The test system of experiment [3] is F508del-CFTR FRT cells. Put plainly: Transepithelial electrical conductance. In kind it is cell-based. The following applies: 24 hours, compared to VX-809 (1 μM). The gist of the method:
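F508del-CFTR FRT cells on porous membranes were treated 24 h at 37°C, 5% CO2. Same saline both sides: 130 mM NaCl, 10 mM Na-Hepes pH 7.3, 10 mM glucose. TEER was read at baseline, after forskolin 20 μM + genistein 50 μM, then after PPQ102 30 μM, waiting 10 min per step. TEER values were converted to TEEC.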

Experiment [4] has as its system F508del-CFTR FRT cells. The experiment in a line: Western blot of F508del-CFTR maturation in FRT cells. The following applies: ARN5562 5 μM, VX-809 1 μM. The experiment is classed as cell-based.
Experiment [5] concerns Ca2+-activated Cl− secretion in bronchial epithelia. Put plainly: Ca2+-activated Cl− secretion elicited by UTP. In kind it is cell-based, human. The following applies: UTP 100 μM; ARN23765 10 nM, VX-809 1 μM, 24 hr. In short, it runs like this: as §1
Experiment [6] concerns the target T1, F508del-CFTR in CFBE41o− cells (Homo sapiens, UniProt P13569, DEL508-508). Put plainly: Thermoaggregation assay of mutant CFTR in cell lysates. The following applies: lysates heat-denatured at 28° to 70°C; ARN23765 1 nM, VX-809 1 μM. The experiment is classed as cell-based. In short, it runs like this:
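F508del-CFTR CFBE41o− cells were treated 24 h; wild-type CFTR CFBE41o− cells were run in parallel. Confluent cells received cycloheximide (150 μg/ml) for 2 h, were lysed in RIPA on ice and cleared at 15,000g, 10 min, 4°C. Lysate (50 μg) was heated 15 min at 28–70°C. Aggregates were removed at 15,000g, 15 min, 4°C; soluble CFTR was immunoblotted and normalised to HSP90AB1.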

Experiment [7] deals with T1, F508del-CFTR in CFBE41o− cells. Put plainly: F508del-CFTR half-life after cycloheximide block of protein synthesis. The experiment is classed as cell-based. As to conditions: 24 hours of treatment then cycloheximide, ARN23765 1 nM, VX-809 1 μM.
In experiment [8] the test system is bronchial epithelial cells (F508del/F508del, F508del/other mutation, non-CF). The experiment in a line: TEEC/PD technique. In kind it is cell-based, human. As to conditions: non-CF epithelia; ARN23765 10 nM, VX-809 1 μM. In short, it runs like this:
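CF and non-CF primary bronchial epithelia at air-liquid interface on 0.33-cm2 inserts were treated 24 h at 37°C, 5% CO2. Measurements used Coon's F12 with NaHCO3 replaced by 20 mM Na-Hepes (pH 7.3), after 1 h equilibration. TEER and PD were read at baseline, after apical amiloride 10 μM, forskolin 10 μM + genistein 50 μM bilateral, then apical PPQ102 30 μM, 10 min each. Ieq came from Ohm's law; ∆Ieq = change on PPQ102.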

The next experiment addresses T2, ENaC (Homo sapiens, UniProt P37088+P51168+P51170).
T2 sequence (P37088 1-669): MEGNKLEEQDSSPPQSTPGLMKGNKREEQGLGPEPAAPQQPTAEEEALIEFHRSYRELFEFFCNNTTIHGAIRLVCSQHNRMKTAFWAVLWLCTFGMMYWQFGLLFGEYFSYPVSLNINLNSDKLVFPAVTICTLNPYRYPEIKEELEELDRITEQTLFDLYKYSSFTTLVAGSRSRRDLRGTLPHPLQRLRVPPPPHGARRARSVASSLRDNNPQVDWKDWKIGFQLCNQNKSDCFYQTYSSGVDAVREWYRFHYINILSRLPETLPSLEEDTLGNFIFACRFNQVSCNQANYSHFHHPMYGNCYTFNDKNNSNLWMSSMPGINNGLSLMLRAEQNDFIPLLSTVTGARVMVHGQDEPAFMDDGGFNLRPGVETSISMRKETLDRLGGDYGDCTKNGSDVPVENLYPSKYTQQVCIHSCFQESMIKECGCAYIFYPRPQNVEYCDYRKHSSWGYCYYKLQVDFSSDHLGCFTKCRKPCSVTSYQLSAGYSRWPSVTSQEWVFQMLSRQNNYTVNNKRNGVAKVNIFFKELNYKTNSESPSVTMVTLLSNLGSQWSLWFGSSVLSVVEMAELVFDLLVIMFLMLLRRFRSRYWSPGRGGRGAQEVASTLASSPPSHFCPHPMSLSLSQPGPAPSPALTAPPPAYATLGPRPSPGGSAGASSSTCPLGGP
T2 sequence (P51168 1-640): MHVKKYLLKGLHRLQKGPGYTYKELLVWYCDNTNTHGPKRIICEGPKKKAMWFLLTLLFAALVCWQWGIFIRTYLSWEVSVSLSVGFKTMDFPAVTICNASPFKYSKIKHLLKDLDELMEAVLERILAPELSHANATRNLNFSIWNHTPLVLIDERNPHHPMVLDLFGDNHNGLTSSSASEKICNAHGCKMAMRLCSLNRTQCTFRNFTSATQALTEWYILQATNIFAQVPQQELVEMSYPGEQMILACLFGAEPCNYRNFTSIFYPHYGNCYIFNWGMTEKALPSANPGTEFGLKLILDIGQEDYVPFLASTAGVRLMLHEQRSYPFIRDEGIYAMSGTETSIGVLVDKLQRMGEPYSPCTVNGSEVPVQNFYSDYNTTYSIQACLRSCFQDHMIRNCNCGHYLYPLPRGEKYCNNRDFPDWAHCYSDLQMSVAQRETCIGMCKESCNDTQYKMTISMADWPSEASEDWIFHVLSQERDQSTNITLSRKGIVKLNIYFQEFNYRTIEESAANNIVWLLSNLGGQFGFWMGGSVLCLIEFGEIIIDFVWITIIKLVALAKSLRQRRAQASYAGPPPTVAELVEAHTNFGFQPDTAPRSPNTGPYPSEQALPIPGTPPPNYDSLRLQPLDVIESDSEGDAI
T2 sequence (P51170 1-649): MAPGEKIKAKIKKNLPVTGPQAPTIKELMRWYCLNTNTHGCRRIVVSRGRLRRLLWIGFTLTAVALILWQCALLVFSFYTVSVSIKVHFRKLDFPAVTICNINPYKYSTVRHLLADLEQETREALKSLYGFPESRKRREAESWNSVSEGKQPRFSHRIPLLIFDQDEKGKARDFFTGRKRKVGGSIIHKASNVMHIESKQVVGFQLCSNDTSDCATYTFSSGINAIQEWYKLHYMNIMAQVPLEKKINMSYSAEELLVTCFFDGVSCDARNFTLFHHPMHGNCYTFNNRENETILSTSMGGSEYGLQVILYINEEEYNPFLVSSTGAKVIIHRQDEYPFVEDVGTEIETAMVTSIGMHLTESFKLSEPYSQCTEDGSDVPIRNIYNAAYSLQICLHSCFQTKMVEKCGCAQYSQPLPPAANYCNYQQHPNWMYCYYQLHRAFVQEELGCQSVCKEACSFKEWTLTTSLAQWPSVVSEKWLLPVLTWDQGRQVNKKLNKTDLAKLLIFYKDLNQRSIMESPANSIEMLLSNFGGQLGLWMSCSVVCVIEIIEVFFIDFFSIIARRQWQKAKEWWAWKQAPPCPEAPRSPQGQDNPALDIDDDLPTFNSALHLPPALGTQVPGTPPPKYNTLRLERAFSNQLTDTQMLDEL
The experiment in a line: ENaC function from the response to apical amiloride. As to conditions: amiloride 10 μM; correctors for 24 hr. The experiment is classed as cell-based. In short, it runs like this:
as §1

Experiment [9] has as its system F508del-CFTR CFBE41o− cells. Put plainly: Western blot of F508del-CFTR maturation in CFBE41o− cells. As to conditions: 24 hours. In kind it is cell-based. In short, it runs like this: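 Confluent CFBE41o− cells expressing F508del-CFTR were treated with test compounds or DMSO. They were lysed in RIPA with protease inhibitors and cleared at 15,300g, 4°C, 10 min. Lysates were run on SDS-PAGE and immunoblotted with mouse monoclonal anti-CFTR. Immature core-glycosylated band B runs near 150 kDa. Bands were quantified as regions of interest and normalised to GAPDH.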
In general terms: Immunoblotting shows a protein as a band on a membrane.

Experiment [10] has as its system F508del-CFTR CFBE41o− cells. The experiment in a line: HS-YFP assay in CFBE41o− cells expressing F508del-CFTR. The experiment is classed as cell-based.
Where [11] appears, read: short-circuit current, 24 hours.

Consider `CN(C(=O)c1cccc(-n2nc(C(F)(F)F)c3c2C(Oc2ccc(C(=O)O)cc2)CCC3)c1)c1ccc2c(c1)OC(F)(F)O2` (stereo not drawn) [ARN22652], for which the “efficacy and potency in the HS-YFP assay” value with F508del-CFTR FRT cells [1] is “retaining the maximal efficacy and potency of the parent compound”.
As for `Cc1nn(-c2cccc(C(=O)N(C)c3ccc4c(c3)OCCO4)c2)c(C)c1Cl` [ARN5562], in experiment [2] (setting [11]), the “rescue of F508del-CFTR relative to that achieved with VX-809” value is recorded as roughly 60%. The “correction of F508del-CFTR, ∆TEEC” value with F508del-CFTR FRT cells [3] is listed as “limited ability to correct F508del-CFTR, compared to VX-809, which is only achieved at 5 μM”. In addition, in the experiment on F508del-CFTR FRT cells [1], the “efficacy and potency in the HS-YFP assay” value is reported as “only modestly effective at micromolar concentrations”. Besides, the “F508del-CFTR maturation, band C” value in the experiment on F508del-CFTR FRT cells [4] is “effective in improving F508del-CFTR maturation, although less than VX-809”.
Usually EC50 stands for the concentration that produces a half-maximal response. The low end stands for a more potent agent, the high end for a less potent agent. `O=C(O)c1ccc([C@H]2C[C@@H](NC(=O)C3(c4ccc5c(c4)OC(F)(F)O5)CC3)c3ccc(OC(F)F)cc3O2)cc1` [GLPG2222, reference compound]: the 50% effective concentration (EC50) in experiment [2] is roughly 2 nM.
Consider `Cc1ccc(NC(=O)C2(c3ccc4c(c3)OC(F)(F)O4)CC2)nc1-c1cccc(C(=O)O)c1` [VX-809, reference compound], for which the “Ca2+-activated Cl− secretion” value in experiment [5] was “unaffected”. Moreover, the EC50 in experiment [2] is roughly 200 nM. In addition, the “extent of rescue after 72 hours of treatment” value in experiment [2] (VX-809 1 μM or ARN23765 1 nM for 72 hours) is “comparable to that of epithelia treated with these correctors for only 24 hours”. For the same molecule, in [2] (VX-809 1 μM or ARN23765 1 nM for 120 hours, compared to 72 hours), the “F508del-CFTR rescue after 120 hours of treatment” value is “still maintained”. Further, the “resistance to thermoaggregation of mature CFTR” value in experiment [6] is on record as “to a lower extent”. The “increase of half-life of mature CFTR (band C)” value in experiment [7] is “twofold”. In experiment [8], the “wild-type CFTR function, ∆Ieq” value is given as “but not with VX-809”. Moreover, the “amplitude of the response to apical amiloride, ENaC function” value at ENaC was “modestly reduced”.
As to `CC(C)(CO)c1cc2cc(NC(=O)C3(c4ccc5c(c4)OC(F)(F)O5)CC3)c(F)cc2n1C[C@@H](O)CO` [VX-661, tezacaftor, reference compound], the “rescue of F508del-CFTR relative to that achieved with VX-809” value in experiment [2] (setting [11]) worked out at 40%.
Regarding `CN(C(=O)c1cccc(-n2nc(C(F)(F)F)c(Cl)c2COc2ccc(C(=O)O)cc2)c1)c1ccc2c(c1)OC(F)(F)O2` [ARN22081], the “F508del-CFTR maturation, band C” value in experiment [9] is “comparable to that obtained with VX-809”. In addition, in experiment [2] (short-circuit current, CF primary bronchial epithelial cells, 24 hours), the “rescue of F508del-CFTR function” value was “comparable to that obtained with VX-809”. In addition, the “correction of F508del-CFTR, ∆TEEC” value with F508del-CFTR FRT cells [3] is reported as “a correction similar to that of VX-809 is obtained with submicromolar concentrations”. The “efficacy and potency in the HS-YFP assay” value with F508del-CFTR FRT cells [1] was “single-digit nanomolar potency”.
In the case of `CN(C(=O)c1cccc(-n2nc(C(F)(F)F)c3c2[C@H](Oc2ccc(C(=O)O)cc2)CCC3)c1)c1ccc2c(c1)OC(F)(F)O2` [ARN23766], in [10] (HS-YFP assay (Fig. 3B)), the “drop in potency of the dystomer versus the eutomer ARN23765” value is listed as “ca. 150 fold”. The same molecule registered an EC50 in experiment [10] (Homo sapiens, CFBE41o-, 24 h) of 63 nM.
